Screening results deposited in PubChem BioAssay by several laboratories.
Shown are actives, neighbours in structure and some others; about 1.2% of the full set was active somewhere.
RanGTP-Impb inh: inhibitors of RanGTP-importin-beta interaction, primary screen, biochemical, FRET, CFP-Ran, YFP-importin-beta, homogeneous; Ran GTPase (GTP-bound) - importin-beta complex; cell-free CFP-Ran/YFP-importin-beta FRET ratio; inhibition, % (no concentration beside the values); 1.1% of 300,000 active;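 active = more than half of the replicate wells show a fall in the fluorescence ratio signal beyond about 16%, limit read from the data, passing the limit was not always enough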;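 note: 0% = DMSO wells and 100% = Ran loaded with GDP instead of GTP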
Runt-CBFb FRET: inhibitors of RUNX1 Runt–CBFb binding, primary screen, biochemical, FRET, Cerulean-Runt, Venus-CBFb, uHTS; Runt-related transcription factor 1 (Homo sapiens) + Core-binding factor subunit beta …; Cerulean-Runt/Venus-CBFb FRET ratio 530/480, 1 h; inhibition, % at 20 µM; 0.46% of 220,000 active; AID 1496, 2009;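 active = inhibition over about 50% at 20 µM in the single-dose screen, limit read from the data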;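 note: 0% = DMSO wells and 100% = excess unlabeled CBFb competitor control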
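Measured by: fluorescence energy transfer, 422 nm excitation, 530/480 nm emission; Assay system: Cerulean-Runt domain; Medium: Tris pH 7.5 buffer with BSA; Measure: loss of energy transfer signal; Controls: 5 µM unlabeled CBFb as full-inhibition high control; Incubation: protein complex preformed 1 h, compound exposure 1 h, room temperature, dark.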
CaV13 FRET inh: Primary screen for inhibitors of IQ motif and Ca2+-dependent inactivation inhibitor domain binding in CACNA1D, Förster resonance energy transfer in living cells, … | 0.098% of 340,000 active | inhibition, % at 12.3 µM | HEK cells, CFP/YFP FRET ICDI-IQ, plate reader, 10 min; percent FRET-ratio fall versus neutral wells;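 active = mean replicate inhibition of at least 30% and at least 1% of replicates passing that level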;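 note: 0% = median of the neutral control wells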
Runt-SMMHC FRET: inhibitors of RUNX1 Runt–CBFb-SMMHC binding, primary screen, biochemical, FRET, Cerulean-Runt, Venus-CBFb-SMMHC, uHTS; Runt-related transcription factor 1 (Homo sapiens) + Core-binding factor subunit beta …; Cerulean-Runt/Venus-CBFb-SMMHC FRET ratio 530/480, 1 h; inhibition, % at 20 µM; 0.74% of 220,000 active;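 active = mean inhibition across duplicate retests at 20 µM reaching about 50%, limit read from the data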;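 note: 0% = DMSO wells and 100% = wells with excess untagged CBFb-SMMHC; inhibitors lower the FRET ratio by blocking Runt binding to CBFb-SMMHC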
The depositor's hits bear a star; ? = inconclusive; · = no result shown; + = active, no number.

SMILES	RanGTP-Impb inh	Runt-CBFb FRET	CaV13 FRET inh	Runt-SMMHC FRET
CCN(CC)c1ccc2ccc(=O)oc2c1	95*	39	?	92*
CC(C)C[C@@H]1COc2cc(NCCO)ccc2S(=O)(=O)N1	·	·	-4	·
CCCCc1c(C)c(C#N)c2nc3ccccc3n2c1Cl	6	-18	·	-38
O=c1[nH]c(Nc2ccccc2Cl)cc2ccccc12	39*	·	+	·
COc1ccc2nc3c(cc2c1)c(NC(=O)CC(C)C)nn3CC(C)C	74*	·	-1	·
O=C(/C=C/c1ccccc1)c1ccccn1	23*	21	-6	22
COc1cc(C2C(C#N)=C(N)OC3=C2C(=O)CC(C)(C)C3)c([N+](=O)[O-])cc1OC (centres undefined)	-14	·	-4	-45
Cn1c(C(=O)N2CCOCC2)cc2c(=O)n3ccccc3nc21	4	·	-5	·
CCN1CCN(Cc2ccc(NC(=O)c3ccc(C)c(NC(=O)c4ccno4)c3)cc2C(F)(F)F)CC1	-1	1	-5	3
Cc1cc(C)n(-c2ccc(C(=O)N3CCN(S(=O)(=O)c4ccc(OC(F)(F)F)cc4)CC3)cc2)n1	·	·	-7	·
O=C(CC1S/C(=N/N=C/c2ccco2)NC1=O)Nc1ccccc1 (centres undefined)	139*	2	-2	17
CCc1cc2c(=O)nc3n(c2s1)Cc1ccccc1/C3=C(/O)c1ccc(F)cc1	-110	-74	·	58
COc1ccccc1N1CCN(S(=O)(=O)c2c(C)[nH]c(C)c2C(=O)N2CCCCC2)CC1	23*	·	-7	·
Cc1ccc2c(CN3CC(C)CC(C)C3)cc(=O)oc2c1 (centres undefined)	-4	·	-3	·
O=C(NNC(=S)NC(=O)c1ccccc1[N+](=O)[O-])c1ccccc1[N+](=O)[O-]	1	3	-7	2
COC(=O)c1ccc(-c2ccc(Cl)cc2)nc1C	8	-6	-16	-2
CCCCn1c(N)c(N(CCOC)C(=O)CN2C(=O)c3ccccc3C2=O)c(=O)[nH]c1=O	6	·	-3	·
CC(=O)Nc1cncc(-c2cccc(C(=O)N3CCOCC3)c2)n1	·	·	-5	·
CCOc1ccc(S(=O)(=O)N2CCCCC2)cc1NC(=O)CN1C(=O)NC(C)(C2CC2)C1=O (centres undefined)	·	·	-4	·
COc1cc(-c2nnc(SCc3cc(=O)oc4cc(O)c(O)cc34)o2)cc(OC)c1OC	9	67*	-7	59*
O=C1c2ccccc2C(=O)N1c1nccs1	·	·	-11	·
CCOC(=O)c1sc(NC(=O)Nc2ccc(Cl)cc2)nc1C	5	2	·	-9
C=CCc1cc(/C=C/c2nc(O)c([N+](=O)[O-])c(=O)[nH]2)cc(OC)c1O	34*	38	-13	80*
Cc1cc2nc(C(C)(C)C)c(Cc3ccsc3)n2c(C)c1Br	·	·	-5	·
CC(C)n1c(SCC(=O)N2CCN(C)CC2)nc2c1c(=O)n(C)c(=O)n2C	2	·	-2	·
SMILES	RanGTP-Impb inh	Runt-CBFb FRET	CaV13 FRET inh	Runt-SMMHC FRET
CC(C)N1CC=C2C(C#N)=C(N)C(C#N)(C#N)[C@H](c3ccoc3)[C@H]2C1	55*	49	·	60*
Cn1nc(-c2ccc(Cl)cc2)c2cc(C(=O)N3CCN(c4ccccc4)CC3)sc21	1	-7	48*	-14
CCC(C)NC(=S)N1CCN(Cc2ccc3c(c2)OCO3)CC1 (centres undefined)	1	-3	133*	-2
COc1ccc(-c2cc(=O)oc3cc(OC(=O)C4CCCCC4)c(Cl)cc23)cc1	21*	67*	-29	58*
COc1ccc(S(=O)(=O)N2CCOC2CNC(=O)C(=O)NCc2ccccn2)cc1C (centres undefined)	?	·	-5	·
CCNC(=O)/C(C#N)=C/c1c(N2CCN(c3cccc(Cl)c3)CC2)nc2c(C)cccn2c1=O	6	·	-13	·
Cc1ccccc1NC(=O)CN1C(=O)S/C(=C\c2ccc(-c3cccc(C(=O)O)c3C)o2)C1=O	-2	12	-1	-4
CCOC(=O)C1=C(c2ccccc2)NC(=O)NC1c1cccc(OC)c1OC (centres undefined)	-2	·	-4	·
CCC(Sc1nc(N)c(NC(=O)c2ccc(OC)cc2)c(=O)[nH]1)C(=O)O (centres undefined)	5	2	67*	-1
O=c1[nH]c(N/N=C/c2ccccc2)nc2ccccc12	?	38	-6	50*
O=c1c2ccccc2oc2cc(NCCCn3ccnc3)ccc12	58*	·	-3	·
